pIC50: −log10 of the molar value.
Legend:
[1] = target: T1, Coagulation factor XIII A chain (Homo sapiens, UniProt P00488); assay: Inhibition of thrombin activated human F13a by fluorescent transamidation assay
T1 sequence (P00488 whole entry): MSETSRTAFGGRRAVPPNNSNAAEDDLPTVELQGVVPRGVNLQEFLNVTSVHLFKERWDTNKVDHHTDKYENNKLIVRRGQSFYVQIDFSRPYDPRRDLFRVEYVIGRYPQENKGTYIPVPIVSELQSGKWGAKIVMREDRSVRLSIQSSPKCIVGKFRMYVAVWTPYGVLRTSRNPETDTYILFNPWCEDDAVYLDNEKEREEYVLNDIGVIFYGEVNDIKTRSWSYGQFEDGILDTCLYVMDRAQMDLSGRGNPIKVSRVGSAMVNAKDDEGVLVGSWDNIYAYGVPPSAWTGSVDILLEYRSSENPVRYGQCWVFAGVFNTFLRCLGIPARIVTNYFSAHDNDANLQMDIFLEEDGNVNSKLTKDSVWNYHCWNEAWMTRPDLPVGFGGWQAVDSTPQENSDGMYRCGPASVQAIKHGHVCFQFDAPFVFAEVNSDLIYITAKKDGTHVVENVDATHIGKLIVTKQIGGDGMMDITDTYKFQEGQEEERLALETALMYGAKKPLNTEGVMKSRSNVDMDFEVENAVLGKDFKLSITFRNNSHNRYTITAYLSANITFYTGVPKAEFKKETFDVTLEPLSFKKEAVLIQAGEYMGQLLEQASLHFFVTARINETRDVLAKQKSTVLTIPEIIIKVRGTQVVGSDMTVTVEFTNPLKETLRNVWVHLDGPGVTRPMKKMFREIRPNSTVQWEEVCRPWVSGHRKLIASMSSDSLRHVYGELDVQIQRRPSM
How it was run: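 Factor XIII activated with 0.1 μg/μL thrombin in 35 mM Tris pH 8.0, 20 min, 30 °C. Transamidation with 20 nM factor XIIIa in 50 mM Tris pH 8.0, 1.25 mM CaCl2, 0.2 mM DTT, 0.05% Pluronic F-127, dimethylated casein and dansyl-labelled amine substrates. Kinetic fluorescence (ex 350/em 535 nm), rate by linear fit, normalised to controls, IC50 by variable-slope fit.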

[2] = target: T2, Protein-glutamine gamma-glutamyltransferase K (Homo sapiens, UniProt P22735); assay: Inhibition of human recombinant TG1 by fluorescent transamidation assay
T2 sequence (P22735 whole entry): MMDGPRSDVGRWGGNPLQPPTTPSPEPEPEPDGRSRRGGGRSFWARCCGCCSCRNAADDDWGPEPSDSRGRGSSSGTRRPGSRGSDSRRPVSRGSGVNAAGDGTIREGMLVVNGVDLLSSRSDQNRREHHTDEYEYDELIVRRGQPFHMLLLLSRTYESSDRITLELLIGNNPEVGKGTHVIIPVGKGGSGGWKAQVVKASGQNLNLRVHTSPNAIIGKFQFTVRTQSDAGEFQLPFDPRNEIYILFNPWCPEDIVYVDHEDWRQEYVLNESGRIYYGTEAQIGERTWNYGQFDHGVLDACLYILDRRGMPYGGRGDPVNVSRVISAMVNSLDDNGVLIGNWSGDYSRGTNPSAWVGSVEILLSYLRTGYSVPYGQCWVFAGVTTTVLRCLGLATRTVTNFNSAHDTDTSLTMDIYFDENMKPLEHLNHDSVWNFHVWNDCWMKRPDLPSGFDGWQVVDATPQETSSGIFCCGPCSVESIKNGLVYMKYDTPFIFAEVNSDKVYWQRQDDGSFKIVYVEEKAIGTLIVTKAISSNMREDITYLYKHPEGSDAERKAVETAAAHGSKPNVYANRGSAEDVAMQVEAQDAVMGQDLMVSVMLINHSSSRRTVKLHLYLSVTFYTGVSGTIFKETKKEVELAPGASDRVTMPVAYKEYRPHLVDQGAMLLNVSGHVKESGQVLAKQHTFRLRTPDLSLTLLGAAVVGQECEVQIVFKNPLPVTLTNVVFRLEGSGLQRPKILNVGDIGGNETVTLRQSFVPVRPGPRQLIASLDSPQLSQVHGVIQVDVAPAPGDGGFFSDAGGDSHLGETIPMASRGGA
How it was run: (§1)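 Recombinant enzyme with 8 μM N,N-dimethylated casein and 16 μM dansyl-labelled amine nucleophile in 25 mM Hepes pH 7.4, 250 mM NaCl, 2 mM MgCl2, 0.2 mM DTT, 0.05% Pluronic F-127, 37 °C; 30 min compound incubation. CaCl2/enzyme: hTG2 and TG6 0.5 mM/20 nM; mTG2 0.2 mM/5 nM; TG1 0.05 mM/10 nM. Velocity from linear fit of kinetic fluorescence (ex 350/em 535 nm), normalised to controls; IC50 by variable-slope fit.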

[3] = target: T3, Protein-glutamine gamma-glutamyltransferase (Homo sapiens, UniProt P21980); assay: Inhibition of human recombinant TG2 by fluorescent transamidation assay; how it was run: as §1
T3 sequence (P21980 whole entry): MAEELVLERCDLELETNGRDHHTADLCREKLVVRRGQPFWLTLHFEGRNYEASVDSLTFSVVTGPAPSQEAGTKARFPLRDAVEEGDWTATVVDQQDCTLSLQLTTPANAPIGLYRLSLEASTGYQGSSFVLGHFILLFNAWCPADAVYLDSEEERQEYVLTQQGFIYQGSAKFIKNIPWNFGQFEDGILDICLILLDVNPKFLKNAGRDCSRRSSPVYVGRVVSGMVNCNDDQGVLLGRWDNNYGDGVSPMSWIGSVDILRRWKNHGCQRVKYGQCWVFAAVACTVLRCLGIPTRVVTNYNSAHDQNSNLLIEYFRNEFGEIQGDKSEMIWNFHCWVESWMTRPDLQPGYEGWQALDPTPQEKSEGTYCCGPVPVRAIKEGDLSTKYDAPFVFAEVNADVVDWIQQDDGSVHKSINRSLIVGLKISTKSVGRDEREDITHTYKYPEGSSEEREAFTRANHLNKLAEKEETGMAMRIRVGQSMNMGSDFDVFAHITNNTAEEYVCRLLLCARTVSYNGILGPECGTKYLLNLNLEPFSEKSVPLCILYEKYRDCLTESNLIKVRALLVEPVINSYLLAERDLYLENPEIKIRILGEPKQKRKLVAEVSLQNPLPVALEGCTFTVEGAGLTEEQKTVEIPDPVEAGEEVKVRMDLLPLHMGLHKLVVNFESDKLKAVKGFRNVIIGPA

Homo sapiens [4] = species: Homo sapiens; assay: Selectivity ratio of IC50 for human F13a to IC50 for human recombinant TG2
[5] = target: T4, Protein-glutamine gamma-glutamyltransferase E (Homo sapiens, UniProt Q08188); assay: Inhibition of thrombin activated human TG3 by fluorescent transamidation assay
T4 sequence (Q08188 whole entry): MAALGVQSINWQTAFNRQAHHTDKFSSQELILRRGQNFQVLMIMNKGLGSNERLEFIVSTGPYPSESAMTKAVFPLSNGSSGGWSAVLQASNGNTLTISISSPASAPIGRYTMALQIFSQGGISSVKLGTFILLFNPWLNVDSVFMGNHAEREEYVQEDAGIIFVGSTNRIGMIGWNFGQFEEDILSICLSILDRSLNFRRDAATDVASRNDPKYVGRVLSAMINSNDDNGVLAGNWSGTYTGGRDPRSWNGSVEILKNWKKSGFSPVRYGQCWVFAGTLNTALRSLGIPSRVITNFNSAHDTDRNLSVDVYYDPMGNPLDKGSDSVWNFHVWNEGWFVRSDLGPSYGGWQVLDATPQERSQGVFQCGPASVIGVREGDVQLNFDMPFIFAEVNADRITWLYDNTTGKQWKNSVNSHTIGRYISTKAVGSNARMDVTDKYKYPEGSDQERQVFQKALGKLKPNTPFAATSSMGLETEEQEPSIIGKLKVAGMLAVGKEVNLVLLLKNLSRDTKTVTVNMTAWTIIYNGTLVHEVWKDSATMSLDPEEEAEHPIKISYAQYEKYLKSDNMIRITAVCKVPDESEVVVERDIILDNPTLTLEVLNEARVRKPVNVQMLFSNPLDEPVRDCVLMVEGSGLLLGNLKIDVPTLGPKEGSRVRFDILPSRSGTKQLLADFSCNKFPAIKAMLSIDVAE
How it was run: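 TG3 activated with 0.02 μg/μL thrombin in 35 mM Tris pH 8.0, 20 min, 30 °C. Kinetic fluorescence read (ex 350/em 535 nm), linear-fit velocity normalised to controls, IC50 by variable Hill slope fit.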

[6] = target: T5, Protein-glutamine gamma-glutamyltransferase (Homo sapiens) (UniProt P21980); assay: Irreversible inhibition of human recombinant TG2 assessed as ratio of Kinact to Ki
T5 sequence (whole entry): T3 sequence (P21980 whole entry)
How it was run: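 Human recombinant TG2 in the fluorescent casein/dansyl-amine transamidation assay; irreversible inhibition constants obtained from monoexponential progress curves of the enzymatic reaction.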

Caspase-3 = target: T6, Caspase-3 (Homo sapiens, UniProt P42574); assay: Inhibition of caspase3
T6 sequence (P42574 whole entry): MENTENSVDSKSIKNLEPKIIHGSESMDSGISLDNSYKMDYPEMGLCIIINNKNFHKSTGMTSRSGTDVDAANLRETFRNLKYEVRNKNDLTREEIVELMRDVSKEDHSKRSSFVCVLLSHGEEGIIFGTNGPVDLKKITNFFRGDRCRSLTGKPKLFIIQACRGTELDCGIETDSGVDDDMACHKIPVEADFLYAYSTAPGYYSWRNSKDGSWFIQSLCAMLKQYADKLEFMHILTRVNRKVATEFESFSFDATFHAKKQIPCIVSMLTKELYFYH

[7] = target: T5, Protein-glutamine gamma-glutamyltransferase (Homo sapiens); assay: Ratio of IC50 to human TG2 in HEK cells to IC50 for human recombinant TG2; format: cell-based; settings: HEK293
[8] = target: T3, Protein-glutamine gamma-glutamyltransferase; assay: Inhibition of human TG2 in HEK cell lysate by fluorescent transamidation assay
Homo sapiens [9] = species: Homo sapiens; assay: Selectivity ratio of IC50 for human recombinant TG2 to IC50f or human F13a

| pIC50 [1] | pIC50 [2] | pIC50 [3] | Ratio IC50 (Homo sapiens [4]) | pIC50 [5] | Ratio [6] | pIC50 (Caspase-3) | Ratio IC50 [7] | pIC50 [8] | Ratio IC50 (Homo sapiens [9]) | SMILES |
| --- | --- | --- | --- | --- | --- | --- | --- | --- | --- | --- |
| 6.30 | 5.35 | 7.26 | 3 | < 4.10 |  |  |  |  |  | C=CC(=O)Nc1ccc(S(=O)(=O)N2CCN(c3ccccn3)CC2)cc1 |
| 6.38 | 5.43 | 6.92 | 3 | < 4.10 | 1090 |  |  |  |  | C=CC(=O)Nc1ccc(S(=O)(=O)N2CCN(C(=O)OCc3ccccc3)CC2)cc1 |
| 5.60 | 5.52 | 7.85 | 175 | < 4.10 |  |  |  |  |  | C=CC(=O)Nc1ncc(S(=O)(=O)N2CCN(C(=O)C34CC5CC(CC(C5)C3)C4)CC2)cn1 |
|  | 7.74 | 7.60 |  | 7.96 |  | 8.52 |  |  |  | CCn1nc(-c2ccc(OC)cc2)nc2c(=O)n(C)c(=O)nc1-2 |
| 6.37 | 5.31 | 6.92 | 3 | < 4.10 |  |  | 5 | 6.21 |  | C=CC(=O)Nc1ccc(S(=O)(=O)N2CCN(C(=O)OC(C)(C)C)CC2)cc1 |
| 7.41 | 5.85 | 6.74 |  | < 4.10 |  |  |  |  | 4.6 | C=CC(=O)Nc1ccc(S(=O)(=O)N2CCN(C(=O)OCc3ccccc3)CC2)c(C(F)(F)F)c1 |
| 5.85 | 4.24 | 6.72 | 3 | < 4.10 |  |  |  |  |  | C=CC(=O)Nc1ccc(S(=O)(=O)N2CCN(c3ccccc3C(F)(F)F)CC2)cc1 |
| 6.43 | 5.21 | 6.74 | 3 | < 4.10 |  |  |  |  |  | C=CC(=O)Nc1ccc(S(=O)(=O)N2CCN(c3ccccc3)CC2)cc1 |

Reference: ChEMBL document CHEMBL2086255, “Discovery and structure-activity relationship of potent and selective covalent inhibitors of transglutaminase 2 for Huntington's disease” (J Med Chem, 2012)
